Test results: publication PMC8693849 (RSC Advances, 2021)
In brackets after ≈: the same amount, converted by molar mass.

Experiments:
[1] = tested on: K. pneumoniae (MDR clinical isolate); assay: Minimal inhibitory concentration; assay type: cell-based; details: for SI (selectivity index, CC50/MIC): K. pneumoniae vs VERO cells
In short: (§1)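 Broth microdilution against MDR clinical isolates: 80 μl Mueller–Hinton broth plus 20 μl tween 80 received 100 μl test compound, then two-fold serial dilution. Each well was inoculated with 100 μl of 0.5 McFarland suspension ([…]) and incubated covered at 35 ± 2 °C for 24 h. MIC is the lowest concentration inhibiting growth.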

S. aureus (ATCC 25923) = assay: Agar diffusion method, zone of inhibition; assay type: cell-based, Staphylococcus aureus; details: for Diameter of zone inhibition: S. aureus (ATCC 25923), average of triplicate; for zone of inhibition at 10 µg/mL / zone of inhibition at 15 µg/mL: Staphylococcus aureus, ATCC25923, 24 h, read-out: Diameter of zone inhibition
In short: (§2)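 Bacterial strains were tested by agar diffusion on nutrient agar (peptone 5 and meat extract 3 g L⁻¹ in distilled water, pH 7.0, 2% agar, autoclaved 121 °C for 20 min). Each test compound (1 mg) was dissolved in 1 mL DMSO and made up to 10 mL with sterile water (100 μg mL⁻¹ stock). The solution was placed in the agar, and inhibition zones were measured after 24 h incubation. Values are the mean of triplicate readings.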

C. albicans = assay: Agar diffusion method, zone of inhibition; assay type: cell-based, Candida albicans; details: for Diameter of zone inhibition: C. albicans, average of triplicate; for zone of inhibition at 10 µg/mL / zone of inhibition at 15 µg/mL: Candida albicans, 24 h, read-out: Diameter of zone inhibition
In short: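 For agar diffusion against C. albicans, each test compound (1 mg) was dissolved in 1 mL DMSO and diluted to 10 mL with sterile water (100 μg mL⁻¹ stock). The solution was placed in the agar, and the inhibition zone diameter was read after 24 h. Values are the average of triplicate readings.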

Gram-negative bacteria = assay: Agar diffusion method; assay type: cell-based, P. phaseolicola (GSPB 2828) and P. fluorescens (S 97); details: summary of Table 1
In short: as §2

VERO cells = assay: In vitro cytotoxicity, MTT assay; assay type: cell-based, African Green Monkey; details: normal VERO cells, 72 h, Table 4
S. pyogenes (ATCC 19615) = assay: Agar diffusion method, zone of inhibition; assay type: cell-based, Streptococcus pyogenes; details: for Diameter of zone inhibition: S. pyogenes (ATCC 19615), average of triplicate; for zone of inhibition at 10 µg/mL / zone of inhibition at 15 µg/mL: Streptococcus pyogenes, ATCC19615, 24 h, read-out: Diameter of zone inhibition
[2] = tested on: K. pneumoniae (MDR clinical isolate); assay: Zone of inhibition against MDR clinical isolate; assay type: cell-based; details: for Diameter of zone inhibition: MDR K. pneumoniae clinical isolate, 15 μg mL^−1; for zone of inhibition at 15 µg/mL: Klebsiella pneumoniae, read-out: Diameter of zone inhibition
[3] = tested on: MRSA1 (methicillin resistant S. aureus); assay: Zone of inhibition against MDR clinical isolate; assay type: cell-based; details: for Diameter of zone inhibition: MRSA1 clinical isolate, 15 μg mL^−1; for zone of inhibition at 15 µg/mL: Staphylococcus aureus, read-out: Diameter of zone inhibition
[4] = tested on: MRSA1 (methicillin resistant S. aureus); assay: Minimum bactericidal concentration; assay type: cell-based; details: MRSA; >4 = bacteriostatic
[5] = tested on: MRSA1 (methicillin resistant S. aureus); assay: Minimal inhibitory concentration; assay type: cell-based; details: for Activity against methicillin resistant S. aureus: MDR clinical isolate, Table 2; for SI (selectivity index, CC50/MIC): MRSA1 vs VERO cells
In short: as §1

[6] = tested on: P. phaseolicola (GSPB 2828); assay: Agar diffusion method, zone of inhibition; assay type: cell-based, Pseudomonas phaseolicola; details: Pseudomonas, 24 h, read-out: Diameter of zone inhibition
In short: as §2

Gram-positive bacteria = assay: Agar diffusion method; assay type: cell-based, S. aureus (ATCC 25923) and S. pyogenes (ATCC 19615); details: summary of Table 1
In short: as §2

P. fluorescens (S 97) = assay: Agar diffusion method, zone of inhibition; assay type: cell-based, Pseudomonas fluorescens; details: for zone of inhibition at 10 µg/mL / zone of inhibition at 15 µg/mL: Pseudomonas fluorescens, 24 h, read-out: Diameter of zone inhibition
In short: as §2

[7] = tested on: K. pneumoniae (MDR clinical isolate); assay: Minimum bactericidal concentration; assay type: cell-based; details: >4 = bacteriostatic
[8] = MDR K. pneumoniae clinical isolate, Table 2

Compound | MIC ([1]; K. pneumoniae, Table 4) [µg/mL] | Activity against Gram-negative bacteria (Gram-negative bacteria) | SI (selectivity index, CC50/MIC) [5] | MIC ([5]; Staphylococcus aureus) [µg/mL] | zone of inhibition at 10 µg/mL [6] [mm] | zone of inhibition at 10 µg/mL (C. albicans) [mm] | zone of inhibition at 15 µg/mL (C. albicans) [mm] | Activity against Gram-positive bacteria (Gram-positive bacteria) | zone of inhibition at 10 µg/mL (P. fluorescens (S 97)) [mm] | zone of inhibition at 15 µg/mL (P. fluorescens (S 97)) [mm] | zone of inhibition at 15 µg/mL [2] [mm] | zone of inhibition at 15 µg/mL [3] [mm] | zone of inhibition at 15 µg/mL [6] [mm] | zone of inhibition at 10 µg/mL (S. pyogenes (ATCC 19615)) [mm] | zone of inhibition at 10 µg/mL (S. aureus (ATCC 25923)) [mm] | other results
2-(5-(4-Chlorophenyl)-6-cyano-2-(2-hydroxyphenyl)-7-imino-2-methyl-1,2-dihydro-[1,2,4]triazolo[1,5-a]pyrimidin-3(7H)-yl)propanoic acid [Compound 8b] | 25 | active | – | – | – | – | – | – | – | – | – | – | – | – | – | MIC [1, 8]: 25 µg/mL; Diameter of zone inhibition (S. aureus (ATCC 25923); 10 μg mL^−1, 24 h): 12 mm; Diameter of zone inhibition (S. aureus (ATCC 25923); 15 μg mL^−1, 24 h): 22 mm; Diameter of zone inhibition (C. albicans; 10 μg mL^−1, 24 h): 8 mm; Diameter of zone inhibition (C. albicans; 15 μg mL^−1, 24 h): 10 mm; CC50 (VERO cells): 125 µg/mL; Diameter of zone inhibition (S. pyogenes (ATCC 19615); 15 μg mL^−1, 24 h): 26 mm; Diameter of zone inhibition [2]: 27 mm; Diameter of zone inhibition [3]: 8 mm
CCOC(=O)C1=C(C)N2NC(c3ccccc3O)N(C(Cc3c[nH]c4ccccc34)C(=O)O)C2=NC1c1ccc(Cl)cc1 (centres unmarked) [Compound 3c, 2-(5-(4-Chlorophenyl)-6-(ethoxycarbonyl)-2-(2-hydroxyphenyl)-7-methyl-1,2-dihydro-[1,2,4]triazolo[1,5-a]pyrimidin-3(5H)-yl)-3-(1H-indol-3-yl)propanoic acid] | – | – | 20 | 12.5 (≈ 20.8 µM) | 10 | 6 | 7 | active | 8 | 23 | 9 | 24 | – | – | – | MIC index (MBC/MIC) [4]: > 4; Activity against methicillin resistant S. aureus [5]: remarkable activity; MIC ([5]; MRSA1, Table 3): 12.5 µg/mL (≈ 20.8 µM)
N#Cc1c(-c2ccc(Cl)cc2)nc2n(c1=O)NC(c1ccccc1O)N2C(Cc1c[nH]c2ccccc12)C(=O)O (centres unmarked) [Compound 9c, 2-(5-(4-Chlorophenyl)-6-cyano-2-(2-hydroxyphenyl)-7-oxo-1,2-dihydro-[1,2,4]triazolo[1,5-a]pyrimidin-3(7H)-yl)-3-(1H-indol-3-yl)propanoic acid] | – | – | 10 | 25 (≈ 45.2 µM) | 10 | 9 | 11 | active | 11 | 20 | 13 | 27 | 22 | 19 | – | MIC ([5]; MRSA1, Table 4): 25 µg/mL (≈ 45.2 µM)
CC1(c2ccccc2O)Nn2c(nc(-c3ccc(Cl)cc3)c(C#N)c2=O)N1C(Cc1c[nH]c2ccccc12)C(=O)O (centres unmarked) [Compound 9d, 2-(5-(4-Chlorophenyl)-6-cyano-2-(2-hydroxyphenyl)-2-methyl-7-oxo-1,2-dihydro-[1,2,4]triazolo[1,5-a]pyrimidin-3(7H)-yl)-3-(1H-indol-3-yl)propanoic acid] | – | – | 40 | 12.5 (≈ 22 µM) | 10 | 7 | 8 | active | 12 | 23 | 11 | 29 | – | 19 | 20 | MIC index (MBC/MIC) [4]: > 4; Activity against methicillin resistant S. aureus [5]: remarkable activity; MIC ([5]; MRSA1, Table 3): 12.5 µg/mL (≈ 22 µM)
CC(C(=O)O)N1c2nc(-c3ccc(Cl)cc3)c(C#N)c(=O)n2NC1(C)c1ccccc1O (centres unmarked) [Compound 9b, 2-(5-(4-Chlorophenyl)-6-cyano-2-(2-hydroxyphenyl)-2-methyl-7-oxo-1,2-dihydro-[1,2,4]triazolo[1,5-a]pyrimidin-3(7H)-yl)propanoic acid] | 25 (≈ 55.3 µM) | active | – | – | 19 | 6 | 8 | – | – | 28 | 29 | 7 | – | – | 15 | SI (selectivity index, CC50/MIC) [1]: 10; zone of inhibition at 15 µg/mL (S. aureus (ATCC 25923)): 26 mm; zone of inhibition at 15 µg/mL (S. pyogenes (ATCC 19615)): 25 mm
2-(5-(4-Chlorophenyl)-6-cyano-2-(2-hydroxyphenyl)-7-imino-1,2-dihydro-[1,2,4]triazolo[1,5-a]pyrimidin-3(7H)-yl)propanoic acid [Compound 8a] | – | active | – | – | – | – | – | – | – | – | – | – | – | – | – | MIC ([1]; K. pneumoniae, Table 3): 12.5 µg/mL; MIC [1, 8]: 12.5 µg/mL; Diameter of zone inhibition (S. aureus (ATCC 25923); 10 μg mL^−1, 24 h): 13 mm; Diameter of zone inhibition (S. aureus (ATCC 25923); 15 μg mL^−1, 24 h): 20 mm; Diameter of zone inhibition (C. albicans; 10 μg mL^−1, 24 h): 10 mm; Diameter of zone inhibition (C. albicans; 15 μg mL^−1, 24 h): 13 mm; CC50 (VERO cells): 125 µg/mL; Diameter of zone inhibition (P. fluorescens (S 97); P. fluorescens (S 97), 15 μg mL^−1, 24 h, average of triplicate): 29 mm; Diameter of zone inhibition (S. pyogenes (ATCC 19615); 10 μg mL^−1, 24 h): 12 mm; MIC index (MBC/MIC) [7]: > 4; Diameter of zone inhibition [2]: 28 mm; Diameter of zone inhibition [3]: 6 mm
CC(C(=O)O)N1c2nc(-c3ccc(Cl)cc3)c(C#N)c(=O)n2NC1c1ccccc1O (centres unmarked) [Compound 9a, 2-(5-(4-Chlorophenyl)-6-cyano-2-(2-hydroxyphenyl)-7-oxo-1,2-dihydro-[1,2,4]triazolo[1,5-a]pyrimidin-3(7H)-yl)propanoic acid] | 25 (≈ 57.1 µM) | active | – | – | – | 6 | 9 | – | – | 30 | 27 | 5 | 30 | 12 | – | SI (selectivity index, CC50/MIC) [1]: 20; zone of inhibition at 15 µg/mL (S. aureus (ATCC 25923)): 26 mm; zone of inhibition at 15 µg/mL (S. pyogenes (ATCC 19615)): 27 mm
CC(=O)C1=C(C)N2NC(C)(c3ccccc3O)N(C(Cc3c[nH]c4ccccc34)C(=O)O)C2=NC1c1ccc(Cl)cc1 (centres unmarked) [Compound 2d, 2-(6-Acetyl-5-(4-chlorophenyl)-2-(2-hydroxyphenyl)-2,7-dimethyl-1,2-dihydro-[1,2,4]triazolo[1,5-a]pyrimidin-3(5H)-yl)-3-(1H-indol-3-yl)propanoic acid] | – | – | 20 | 25 (≈ 42.8 µM) | 12 | 9 | 12 | active | – | – | 6 | 28 | 22 | 20 | 20 | MIC ([5]; MRSA1, Table 4): 25 µg/mL (≈ 42.8 µM)
